Experimental findings from the RNAGym collection of RNA variant scans (doi:10.1038/nmeth.2970) are described below.

To fix the notation:
B1: GFP aptamer (parent)
chain: GCUUCUGGACUGCGAUGGGAGCACGAAACGUCGUGGCGCAAUUGGGUGGGGAAAGUCCUUAAAAGAGGGCCACCACAGAAGC

Variants of B1 are the subject of the data set. The experiment in a line: HiTS-RAP. The conditions noted are these: with EGFP. In a few lines: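 Aptamer DNA templates carrying a T7 promoter and ter site were sequenced on an Illumina GAIIx flowcell, then transcribed in situ by T7 RNA polymerase and halted by GST-Tus (30 minutes, 37°C). Clusters were imaged after 30-minute room-temperature equilibration with EGFP-mOrange at 0.04 nM to 625 nM in fivefold steps. Intensities were decay-corrected, normalised to sequencing intensity and averaged per sequence. Kd came from weighted Hill fits per lane, geometrically averaged over three lanes, with non-rising sequences set to 125 nM.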
As for A80C, the Kd (in general, the constant that tells how readily two partners part at equilibrium) amounted to 12.1 nM.

Consider A80G, for which the Kd is 3.57 nM.

As for A80U, the Kd worked out at 6.99 nM.

Regarding G78A, the dissociation constant Kd amounted to 13.2 nM.

G78C: the Kd is 43.8 nM.

On to G78U, for which the Kd amounted to 6.2 nM.

For the variant C82U, the dissociation constant Kd came to 4.16 nM.

Regarding C82A, the Kd was found to be 3.36 nM.

On to C82G, for which the Kd is 10.1 nM.

Regarding G81U, the equilibrium dissociation constant (Kd) was 4.53 nM.

Turning to G81C, the dissociation constant Kd turned out to be 14.1 nM.

As for G81A, the Kd was 5.44 nM.

Consider A79U, for which the Kd was 7.52 nM.

Take A79G: the Kd stood at 4.31 nM.

Consider A79C, for which the equilibrium dissociation constant (Kd) amounted to 18.6 nM.
